In brackets after ≈: the same amount, converted by molar mass. Activity calls are given as the source filed them. No cut-off for these calls is given here.
Legend:
[1] = tested on: Streptococcus pneumoniae; assay: Antibacterial activity against gram-positive Streptococcus pneumoniae SP160 harboring tet(M) by CLSI method; format: functional
Method in brief: (§1)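 CLSI broth microdilution MIC in fresh cation-adjusted Mueller Hinton broth, supplemented with defibrinated horse blood where appropriate. Compounds serially diluted in sterile deionized water. Runs accepted when comparator antibiotics against ATCC quality-control strains fell within recommended ranges.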

[2] = tested on: Pseudomonas aeruginosa; assay: Antibacterial activity against Pseudomonas aeruginosa PA1145 in BALB/c mouse model of lung infection assessed as reduction in log10CFU per gram of lung compound administered intranasally as bid for 2 to 12 hrs of post-infection measured after 24 hrs; format: functional
Method in brief: (§2)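 Female BALB/c mice, 18 to 20 g, infected intranasally under light anesthesia with ~ 2 x 10^7 CFU/mouse of P. aeruginosa PA1145 (cystic fibrosis isolate) in 0.05 mL. Treatment at 2 and 12 h post-infection, IV, or intranasally for tobramycin; n = 6 per group. Lungs harvested 24 h after treatment began, homogenized, plated on MacConkey medium, incubated overnight at 37 °C in 5% CO2. CFU per gram lung compared with T = 24 h untreated control.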

[3] = tested on: Staphylococcus aureus; assay: Antibacterial activity against gram-positive Staphylococcus aureus SA158 harboring tet(K) by CLSI method; format: functional; method in brief: as §1
[4] = tested on: Pseudomonas aeruginosa; assay: Antibacterial activity against Pseudomonas aeruginosa PA1145 in BALB/c mouse model of lung infection assessed as reduction in log10CFU per gram of lung at 40 mg/kg, iv bid administered 2 to 12 hrs of post-infection measured after 24 hrs relative to untreated control; format: functional; method in brief: as §2
[5] = tested on: Acinetobacter baumannii; assay: Antibacterial activity against gram-negative Acinetobacter baumannii AB250 by CLSI method; format: functional
Method in brief: (§3)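 Broth microdilution MIC per CLSI in cation-adjusted Mueller Hinton broth, prepared fresh and held at 4 °C. Defibrinated horse blood added where appropriate. Compounds serially diluted in sterile deionized water. Strains from ATCC unless otherwise noted. Runs accepted when comparator antibiotics fell within QC ranges for ATCC quality control strains.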

[6] = tested on: Pseudomonas aeruginosa; assay: Antibacterial activity against Pseudomonas aeruginosa PA694 in CD-1 mouse model of thigh infection administered as iv bid for 2 to 12 hrs of post-infection measured after 24 hrs; format: functional
Method in brief: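 Female specific-pathogen-free CD-1 mice (22 ± 2 g), groups of 5, inoculated intramuscularly into right thigh with 3-5 x 10^6 CFU/mouse P. aeruginosa PA694 (UTI isolate). IV dosing at 5, 15 and 40 mg/kg at 2 and 12 h post-infection. Thigh muscle harvested at 24 h, homogenized in PBS pH 7.4, plated on Brain Heart Infusion agar + 0.5% charcoal; CFU/g thigh vs untreated controls; Mann-Whitney.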

[7] = tested on: Escherichia coli; assay: Antibacterial activity against gram-negative Escherichia coli EC155 harboring tet(A) by CLSI method; format: functional; method in brief: as §1
[8] = tested on: Proteus mirabilis; assay: Antibacterial activity against gram-negative Proteus mirabilis PM385 by CLSI method; format: functional; method in brief: as §3
[9] = tested on: Pseudomonas aeruginosa; assay: Antibacterial activity against Pseudomonas aeruginosa PA1145 in BALB/c mouse model of lung infection assessed as reduction in log10CFU per gram of lung at 5 mg/kg, iv bid administered 2 to 12 hrs of post-infection measured after 24 hrs relative to untreated control; format: functional; method in brief: as §2
[10] = tested on: Escherichia coli; assay: Antibacterial activity against gram-negative Escherichia coli EC107 by CLSI method; format: functional; method in brief: as §3
[11] = tested on: Stenotrophomonas maltophilia; assay: Antibacterial activity against gram-negative Stenotrophomonas maltophilia SM256 by CLSI method; format: functional; method in brief: as §3
[12] = tested on: Pseudomonas aeruginosa; assay: Antibacterial activity against gram-negative Pseudomonas aeruginosa PA555 by CLSI method; format: functional; method in brief: as §3
[13] = tested on: Staphylococcus aureus; assay: Antibacterial activity against gram-positive Staphylococcus aureus SA161 harboring tet(M) by CLSI method; format: functional; method in brief: as §1
[14] = tested on: Pseudomonas aeruginosa; assay: Antibacterial activity against Pseudomonas aeruginosa PA694 in CD-1 mouse model of thigh infection assessed as reduction in log10CFU per gram of thigh at 15 mg/kg, iv bid administered 2 to 12 hrs of post-infection measured after 24 hrs relative to untreated control; format: functional
Method in brief: (§4)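 Groups of 5 female specific-pathogen-free CD-1 mice, 22 ± 2 g. Right thigh inoculated intramuscularly with 3-5 x 10^6 CFU/mouse of P. aeruginosa PA694 (UTI isolate). Dosed IV at 5, 15 or 40 mg/kg at 2 and 12 h post-infection. Thigh muscle harvested at 24 h post-infection, homogenized in PBS (pH 7.4), plated on Brain Heart Infusion agar + 0.5% charcoal. Log10 CFU per gram thigh compared with 24 h untreated control.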

[15] = tested on: Enterococcus faecalis; assay: Antibacterial activity against gram-positive Enterococcus faecalis EFs327 harboring tet(M) by CLSI method; format: functional; method in brief: as §1
[16] = tested on: Burkholderia cenocepacia; assay: Antibacterial activity against gram-negative Burkholderia cenocepacia BC240 by CLSI method; format: functional
Method in brief: (§5)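 Defibrinated horse blood added where appropriate. Compounds serially diluted in sterile deionized water. Strains from ATCC unless otherwise noted. Runs accepted when comparator antibiotics fell within QC ranges for ATCC quality control strains.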

[17] = tested on: Pseudomonas aeruginosa; assay: Antibacterial activity against Pseudomonas aeruginosa PA694 in CD-1 mouse model of thigh infection assessed as reduction in log10CFU per gram of thigh at 5 mg/kg, iv bid administered 2 to 12 hrs of post-infection measured after 24 hrs relative to untreated control; format: functional; method in brief: as §4
[18] = tested on: Enterobacter cloacae; assay: Antibacterial activity against gram-negative Enterobacter cloacae EC1603 harboring tet(A) by CLSI method; format: functional; method in brief: as §1
[19] = tested on: Enterococcus faecium; assay: Antibacterial activity against gram-positive Enterococcus faecium EFm404 harboring tet(M) by CLSI method; format: functional; method in brief: as §1
[20] = tested on: Pseudomonas aeruginosa; assay: Antibacterial activity against Pseudomonas aeruginosa PA1145 in BALB/c mouse model of lung infection assessed as reduction in log10CFU per gram of lung at 15 mg/kg, iv bid administered 2 to 12 hrs of post-infection measured after 24 hrs relative to untreated control; format: functional; method in brief: as §2
[21] = tested on: Klebsiella pneumoniae; assay: Antibacterial activity against gram-negative Klebsiella pneumoniae KP457 harboring blacTX-M-15 extended spectrum beta-lactamase gene by CLSI method; format: functional; method in brief: as §1
[22] = tested on: Staphylococcus aureus; assay: Antibacterial activity against gram-positive Staphylococcus aureus SA101 by CLSI method; format: functional; method in brief: as §3
[23] = tested on: Pseudomonas aeruginosa; assay: Antibacterial activity against Pseudomonas aeruginosa PA1145 in BALB/c mouse model of lung infection administered as iv bid for 2 to 12 hrs of post-infection measured after 24 hrs; format: functional
Method in brief: (§6)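 Female BALB/c mice (18–20 g) infected intranasally with ~2 x 10^7 CFU/mouse P. aeruginosa PA1145 (cystic fibrosis isolate) under light anesthesia. Dosing at 2 and 12 h post-infection, IV (compound, tigecycline, amikacin) or intranasal (tobramycin); n = 6 per group. Lungs harvested 24 h after treatment start, homogenized, plated on MacConkey agar, 37 °C overnight; CFU/g lung; Mann-Whitney vs T = 0 h or 24 h controls.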

[24] = tested on: Pseudomonas aeruginosa; assay: Antibacterial activity against Pseudomonas aeruginosa PA694 in CD-1 mouse model of thigh infection assessed as reduction in log10CFU per gram of thigh administered intranasally as bid for 2 to 12 hrs of post-infection measured after 24 hrs; format: functional
[25] = tested on: Pseudomonas aeruginosa; assay: Antibacterial activity against Pseudomonas aeruginosa PA694 in CD-1 mouse model of thigh infection assessed as reduction in log10CFU per gram of thigh at 40 mg/kg, iv bid administered 2 to 12 hrs of post-infection measured after 24 hrs relative to untreated control; format: functional; method in brief: as §4
[26] = tested on: Streptococcus pneumoniae; assay: Antibacterial activity against gram-positive Streptococcus pneumoniae SP193 by CLSI method; format: functional; method in brief: as §3
[27] = tested on: Klebsiella pneumoniae; assay: Antibacterial activity against gram-negative Klebsiella pneumoniae KP194 by CLSI method; format: functional; method in brief: as §3
[28] = tested on: Klebsiella pneumoniae; assay: Antibacterial activity against gram-negative Klebsiella pneumoniae KP153 harboring tet(A) by CLSI method; format: functional; method in brief: as §1
[29] = tested on: Enterococcus faecalis; assay: Antibacterial activity against gram-positive Enterococcus faecalis EF159 harboring tet(M) by CLSI method; format: functional; method in brief: as §1
[30] = tested on: Proteus mirabilis; assay: Antibacterial activity against gram-negative Proteus mirabilis PM122 by CLSI method; format: functional; method in brief: as §5
[31] = tested on: Pseudomonas aeruginosa; assay: Antibacterial activity against gram-negative Pseudomonas aeruginosa PA169 by CLSI method; format: functional; method in brief: as §5
[32] = tested on: Pseudomonas aeruginosa; assay: Antibacterial activity against Pseudomonas aeruginosa PA1145 in BALB/c mouse model of lung infection assessed as reduction in log10CFU per gram of lung at 40 mg/kg, in bid administered 2 to 12 hrs of post-infection measured after 24 hrs relative to untreated control; format: functional, organism-based; method in brief: as §6
[33] = tested on: Pseudomonas aeruginosa; assay: Antibacterial activity against Pseudomonas aeruginosa PA1145 in BALB/c mouse model of lung infection administered intranasally as bid for 2 to 12 hrs of post-infection measured after 24 hrs; format: functional; method in brief: as §6

| SMILES | MIC [1] [µg/mL] | MIC [3] [µg/mL] | MIC [5] [µg/mL] | MIC [7] [µg/mL] | MIC [10] [µg/mL] | MIC [11] [µg/mL] | MIC [13] [µg/mL] | MIC [16] [µg/mL] | MIC [22] [µg/mL] | MIC [26] [µg/mL] | MIC [27] [µg/mL] | MIC [28] [µg/mL] | MIC [29] [µg/mL] | MIC [30] [µg/mL] | MIC [31] [µg/mL] | other results |
| --- | --- | --- | --- | --- | --- | --- | --- | --- | --- | --- | --- | --- | --- | --- | --- | --- |
| CN(C)[C@@H]1C(O)=C(C(N)=O)C(=O)[C@@]2(O)C(O)=C3C(=O)c4c(O)cc([C@@H]5CCCN5)c(C(F)(F)F)c4C[C@H]3C[C@@H]12 | ≤ 0.0156 | ≤ 0.0156 | 2 (≈ 3.63 µM) | 2 (≈ 3.63 µM) | ≤ 0.0156 | 1 (≈ 1.81 µM) | 4 (≈ 7.25 µM) | 8 (≈ 14.5 µM) | 0.0625 (≈ 0.113 µM) | – | – | – | – | – | – | Activity [2]: Dose-dependent effect; Activity [4]: 3.7 deltalog10CFU; MIC [6]: 4 µg/mL (≈ 7.25 µM); MIC [8]: 0.5 µg/mL (≈ 0.907 µM); Activity [9]: 1.7 deltalog10CFU; MIC [12]: 4 µg/mL (≈ 7.25 µM); Activity [14]: 0.9 deltalog10CFU; MIC [15]: 1 µg/mL (≈ 1.81 µM); Activity [17]: 0.4 deltalog10CFU; MIC [18]: 8 µg/mL (≈ 14.5 µM); MIC [19]: 0.25 µg/mL (≈ 0.453 µM); Activity [20]: 2.3 deltalog10CFU; MIC [21]: 0.125 µg/mL (≈ 0.227 µM); MIC [23]: 2 µg/mL (≈ 3.63 µM); Activity [24]: Dose-dependent effect; Activity [25]: 1.9 deltalog10CFU |
| CN1CCCCC1c1cc(O)c2c(c1Cl)C[C@H]1C[C@H]3[C@H](N(C)C)C(O)=C(C(N)=O)C(=O)[C@@]3(O)C(O)=C1C2=O (stereo partly specified) | 0.25 (≈ 0.458 µM) | 0.0313 (≈ 0.0573 µM) | 2 (≈ 3.66 µM) | 1 (≈ 1.83 µM) | 0.125 (≈ 0.229 µM) | 1 (≈ 1.83 µM) | 4 (≈ 7.33 µM) | 8 (≈ 14.7 µM) | 0.25 (≈ 0.458 µM) | ≤ 0.0156 | 16 (≈ 29.3 µM) | 1 (≈ 1.83 µM) | 2 (≈ 3.66 µM) | 1 (≈ 1.83 µM) | 32 (≈ 58.6 µM) | – |
| CN1CCCC1c1cc(O)c2c(c1Cl)C[C@H]1C[C@H]3[C@H](N(C)C)C(O)=C(C(N)=O)C(=O)[C@@]3(O)C(O)=C1C2=O (stereo partly specified) | 0.5 (≈ 0.94 µM) | ≤ 0.0156 | 0.5 (≈ 0.94 µM) | 1 (≈ 1.88 µM) | ≤ 0.0156 | 0.125 (≈ 0.235 µM) | 1 (≈ 1.88 µM) | 8 (≈ 15 µM) | 0.125 (≈ 0.235 µM) | ≤ 0.0156 | 8 (≈ 15 µM) | 0.5 (≈ 0.94 µM) | 1 (≈ 1.88 µM) | 0.5 (≈ 0.94 µM) | 16 (≈ 30.1 µM) | – |
| CN(C)[C@@H]1C(O)=C(C(N)=O)C(=O)[C@@]2(O)C(O)=C3C(=O)c4c(O)cc(-c5ccncc5)c(Cl)c4C[C@H]3C[C@@H]12 | 4 (≈ 7.61 µM) | 0.125 (≈ 0.238 µM) | 2 (≈ 3.8 µM) | > 32 | 2 (≈ 3.8 µM) | 2 (≈ 3.8 µM) | 0.5 (≈ 0.951 µM) | 8 (≈ 15.2 µM) | 0.125 (≈ 0.238 µM) | 0.25 (≈ 0.475 µM) | – | > 32 | 0.5 (≈ 0.951 µM) | 16 (≈ 30.4 µM) | > 32 | – |
| NC[C@H]1O[C@H](O[C@H]2[C@H](O)[C@@H](O[C@H]3O[C@H](CO)[C@@H](O)[C@H](N)[C@H]3O)[C@H](N)C[C@@H]2N)[C@H](N)C[C@@H]1O [TOBRAMYCIN] | – | – | – | – | – | – | – | – | – | – | – | – | – | – | – | Activity [32]: inactive; MIC [33]: 1 µg/mL (≈ 2.14 µM) |

From ChEMBL document CHEMBL4007456, “Heterocyclyl Tetracyclines. 1. 7-Trifluoromethyl-8-Pyrrolidinyltetracyclines: Potent, Broad Spectrum Antibacterial Agents with Enhanced Activity against Pseudomonas aeruginosa” (2017)
